{"data": "Measurements of several laboratories", "target": "D(1A) dopamine receptor (DRD1, Homo sapiens, UniProt P21728)"}
{"SMILES": "CCCOc1cc2c(cc1O)[C@@H]1Cc3c(Br)cc(O)c(OCC(F)F)c3CN1CC2", "effect on": "cAMP", "mode": "antagonist", "method": "TR-FRET", "quantity": "IC50", "value": "1450 nM"}
{"SMILES": "O=C1c2ccccc2CCN1CCCCN1CCN(c2ccccn2)CC1", "effect on": "cell-free assay", "method": "radioligand", "quantity": "Ki", "value": "1660 nM"}
{"SMILES": "CCCCOc1c(O)cc(Br)c2c1CN1CCc3cc(OCC(F)F)c(O)cc3[C@@H]1C2", "effect on": "cAMP", "mode": "antagonist", "method": "TR-FRET", "quantity": "IC50", "value": "318 nM"}
{"SMILES": "CCCCN1CCC(COC(=O)c2ccc(N)c(OCF)c2)CC1", "effect on": "cell-free assay", "method": "radioligand", "quantity": "Ki", "value": "> 10000 nM"}
{"SMILES": "C[C@@H]1Cc2ccccc2N1C(=O)NCCCCN(C)[C@@H]1Cc2cccc3[nH]c(=O)n(c23)C1", "effect on": "ligand displacement", "method": "radioligand", "quantity": "Ki", "value": "> 10000 nM"}
{"SMILES": "COc1ccc2c(c1)C(=O)N(CCCN1CCN(c3ccccc3OC)CC1)C2", "effect on": "cell-free assay", "method": "radioligand", "quantity": "Ki", "value": "6220 nM"}
{"SMILES": "CCCOc1cc2c(cc1O)[C@@H]1Cc3c(Br)cc(O)c(OCC(F)(F)F)c3CN1CC2", "effect on": "cAMP", "mode": "antagonist", "method": "TR-FRET", "quantity": "IC50", "value": "248 nM"}
{"SMILES": "CCOCc1nc(O)c(-c2nnc(Cc3ccc(Cl)cn3)o2)c(O)c1-c1c(OC)cccc1OC", "effect on": "ligand displacement", "method": "radioligand", "quantity": "IC50", "value": "> 30000 nM"}
{"SMILES": "CN(CCCCNC(=O)c1cc2ccccc2[nH]1)[C@@H]1Cc2cccc3[nH]c(=O)n(c23)C1", "effect on": "ligand displacement", "method": "radioligand", "quantity": "Ki", "value": "> 7900 nM"}
{"SMILES": "O=C1c2ccccc2CCN1CCCCN1CCN(c2cccc(Cl)c2Cl)CC1", "effect on": "cell-free assay", "method": "radioligand", "quantity": "Ki", "value": "511 nM"}
